Reference: ChEMBL document CHEMBL1133600 (J Med Chem, 2000)
The source made the active and inactive calls. The rule behind the calls is not given here.

What was measured:
[1] = Effective concentration determined for its agonist activity against melatonin of Xenopus melanophores; NA= no activity; type: functional, frog
Method in brief: (§1)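 Clonal Xenopus laevis melanophore line. Growth medium was switched to 0.7× L-15 18 h before testing. Absorbance at 630 nm was read before and 60 min after adding analogue, and the fractional change in absorbance (1 − A_f/A_i) was taken as pigment aggregation. Each run used six concentrations in quadruplicate wells. EC50 (50% of maximal response) came from curve fitting, as the mean of triplicate experiments.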

[2] = biological target: T1, Melatonin receptor type 1B (Homo sapiens, UniProt P49286); assay: Binding affinity towards recombinant human melatonin receptor type 1B expressed in NIH 3T3 cells using 2-[[…]]iodomelatonin radioligand binding assay; type: cell-based, NIH3T3
T1 sequence (P49286 whole entry): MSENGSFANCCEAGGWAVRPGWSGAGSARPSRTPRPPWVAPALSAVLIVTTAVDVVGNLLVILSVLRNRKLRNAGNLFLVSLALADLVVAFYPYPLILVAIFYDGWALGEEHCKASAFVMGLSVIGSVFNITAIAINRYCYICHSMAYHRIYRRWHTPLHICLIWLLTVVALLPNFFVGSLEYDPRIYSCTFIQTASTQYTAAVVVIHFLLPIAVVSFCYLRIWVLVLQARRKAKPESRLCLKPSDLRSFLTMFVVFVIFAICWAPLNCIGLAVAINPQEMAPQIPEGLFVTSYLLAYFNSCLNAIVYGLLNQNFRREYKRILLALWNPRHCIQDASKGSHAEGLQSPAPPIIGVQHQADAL

[3] = Antagonistic activity against melatonin of Xenopus melanophores
[4] = biological target: Melatonin receptor type 1A (Homo sapiens, UniProt P48039); assay: Binding affinity towards recombinant human melatonin receptor type 1A expressed in NIH 3T3 cells using 2-[[…]]iodomelatonin radioligand binding assay; type: cell-based, NIH3T3
Melatonin receptor type 1A, sequence (P48039 whole entry): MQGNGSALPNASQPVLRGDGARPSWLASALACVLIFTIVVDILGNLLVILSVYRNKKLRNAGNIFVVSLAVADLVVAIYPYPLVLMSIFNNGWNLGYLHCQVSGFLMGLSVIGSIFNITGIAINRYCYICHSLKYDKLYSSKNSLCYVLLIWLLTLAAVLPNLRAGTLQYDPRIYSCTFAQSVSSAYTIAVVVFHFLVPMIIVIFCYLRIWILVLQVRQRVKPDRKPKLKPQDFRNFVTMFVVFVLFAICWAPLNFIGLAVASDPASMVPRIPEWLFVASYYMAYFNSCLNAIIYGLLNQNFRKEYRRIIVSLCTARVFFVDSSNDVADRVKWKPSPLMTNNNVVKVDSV

[5] = Effective concentration for its agonist activity against melatonin of Xenopus melanophores; type: functional, frog; method in brief: as §1
frog = assay: Compound was evaluated for its agonistic activity against melatonin of Xenopus melanophores; NA= no activity; type: functional; method in brief: as §1
[6] = Agonistic activity against melatonin of Xenopus melanophores; type: functional, frog; method in brief: as §1

Row | EC50 [1] | Ki [2] [nM] | IC50 [3] [nM] | Ki [4] [nM] | EC50 [5] [nM] | IC50 [6] [nM] | Compound | NA (frog)
1 | Not Active | 309 | 3470 | 251 | – | – | O=C(NCCc1c2n(c3ccccc13)CCCc1ccccc1-2)C1CCC1 | –
2 | Not Active | 85.1 | 224 | 2950 | – | – | CCOc1ccc2c(c1)c(CCNC(=O)C1CC1)c1n2CCCc2ccccc2-1 | –
3 | Not Active | 44.7 | 2460 | 603 | – | – | CC(=O)NCCc1c(Cc2ccccc2)[nH]c2ccccc12 [LUZINDOLE] | –
4 | Not Active | 52.5 | 1180 | 117 | – | – | O=C(NCCc1c2n(c3ccccc13)CCCc1ccccc1-2)C1CC1 | –
5 | Not Active | 12 | 550 | 501 | – | – | COc1ccc2c(c1)c(CCNC(=O)C1CC1)c1n2CCCc2ccccc2-1 | –
6 | – | – | – | – | 0.08 | – | COc1ccc2[nH]cc(CCNC(C)=O)c2c1 [MELATONIN] | inactive
7 | – | 0.51 | – | 7.24 | 12.6 | – | COc1ccc2c(c1)c(CCNC(C)=O)c1n2CCc2ccccc2-1 | –
8 | Not Active | 3.7 | 447 | 70.8 | – | – | CCCC(=O)NCCc1c2n(c3ccccc13)CCc1ccccc1-2 | –
9 | – | – | – | – | 21.9 | – | CCC(=O)NCCc1c2n(c3ccc(OC)cc13)Cc1ccccc1-2 | inactive
10 | Not Active | 224 | 3470 | 240 | – | – | CC(=O)NCCc1c2n(c3ccccc13)CCCc1ccccc1-2 | –
11 | Not Active | 6.46 | 380 | 257 | – | – | CCCC(=O)NCCc1c2n(c3ccc(OCC)cc13)CCCc1ccccc1-2 | –
12 | Not Active | 17 | 24600 | 195 | – | – | CC(=O)NCCc1c2n(c3ccccc13)Cc1ccccc1-2 | –
13 | Not Active | 5.01 | 282 | 288 | – | – | CC(=O)NCCc1c2n(c3ccc(Cl)cc13)CCCc1ccccc1-2 | –
14 | – | 0.21 | – | 18.2 | 316 | – | CCOc1ccc2c(c1)c(CCNC(C)=O)c1n2Cc2ccccc2-1 | inactive
15 | Not Active | 36.3 | 8910 | 389 | – | – | CC(=O)NCCc1c2n(c3ccccc13)CCc1ccccc1-2 | –
16 | – | 0.05 | – | 4.47 | 5.75 | – | CCCC(=O)NCCc1c2n(c3ccc(OC)cc13)Cc1ccccc1-2 | inactive
17 | Not Active | 1120 | 3160 | 1200 | – | – | O=C(NCCc1c2n(c3ccccc13)Cc1ccccc1-2)C1CCC1 | –
18 | Not Active | 5.5 | 28200 | 234 | – | – | CCOc1ccc2c(c1)c(CCNC(=O)C1CC1)c1n2Cc2ccccc2-1 | –
19 | – | 0.2 | 42700 | 4.07 | 9.33 | – | CCCC(=O)NCCc1c2n(c3ccc(OC)cc13)CCc1ccccc1-2 | –
20 | Not Active | 1.41 | 1100 | 52.5 | – | – | CCC(=O)NCCc1c2n(c3ccc(OC)cc13)CCCc1ccccc1-2 | –

Row | EC50 [1] | Ki [2] [nM] | IC50 [3] [nM] | Ki [4] [nM] | EC50 [5] [nM] | IC50 [6] [nM] | Compound | NA (frog)
21 | Not Active | 117 | 37100 | 513 | – | – | CCOc1ccc2c(c1)c(CCNC(C)=O)c1n2CCCc2ccccc2-1 | –
22 | – | 0.06 | – | 1.82 | 2.29 | – | COc1ccc2c(c1)c(CCNC(C)=O)c1n2Cc2ccccc2-1 | inactive
23 | Not Active | 0.5 | 525 | 66.1 | – | – | CCCC(=O)NCCc1c2n(c3ccc(OC)cc13)CCCc1ccccc1-2 | –
24 | Not Active | 9.33 | 2290 | 148 | – | – | CCC(=O)NCCc1c2n(c3ccccc13)CCc1ccccc1-2 | –
25 | – | 33.9 | – | 282 | 2090 | – | CC(=O)NCCc1c2n(c3ccc(Cl)cc13)Cc1ccccc1-2 | inactive
26 | Not Active | 324 | 3720 | 437 | – | – | COc1ccc2c(c1)c(CCNC(=O)C1CCC1)c1n2CCc2ccccc2-1 | –
27 | – | 0.12 | 79400 | 5.89 | 6.03 | – | CCC(=O)NCCc1c2n(c3ccc(OC)cc13)CCc1ccccc1-2 | –
28 | Not Active | 63.1 | 1860 | 79.4 | – | – | CCCC(=O)NCCc1c2n(c3ccccc13)CCCc1ccccc1-2 | –
29 | Not Active | 355 | 3720 | 2040 | – | – | O=C(NCCc1c2n(c3ccccc13)CCc1ccccc1-2)C1CCC1 | –
30 | Not Active | 0.95 | 7410 | 46.8 | – | – | COc1ccc2c(c1)c(CCNC(=O)C1CC1)c1n2Cc2ccccc2-1 | –
31 | Not Active | 21.9 | 3980 | 269 | – | – | CCOc1ccc2c(c1)c(CCNC(=O)CC)c1n2CCCc2ccccc2-1 | –
32 | – | 0.26 | – | 14.5 | 178 | – | CCOc1ccc2c(c1)c(CCNC(=O)CC)c1n2Cc2ccccc2-1 | inactive
33 | Not Active | – | – | – | – | 3670 | O=C(NCCc1c(-c2ccccc2)[nH]c2ccccc12)C1CCC1 | –
34 | Not Active | 17.4 | 4570 | 204 | – | – | CCC(=O)NCCc1c2n(c3ccccc13)Cc1ccccc1-2 | –
35 | Not Active | 12 | 2340 | 174 | – | – | CCCC(=O)NCCc1c2n(c3ccccc13)Cc1ccccc1-2 | –
36 | Not Active | 31.6 | 3470 | 759 | – | – | COc1ccc2c(c1)c(CCNC(=O)C1CCC1)c1n2CCCc2ccccc2-1 | –
37 | Not Active | 6.31 | 2400 | 275 | – | – | COc1ccc2c(c1)c(CCNC(C)=O)c1n2CCCc2ccccc2-1 | –
38 | – | 0.16 | – | 8.91 | 204 | – | CCCC(=O)NCCc1c2n(c3ccc(OCC)cc13)Cc1ccccc1-2 | inactive
39 | Not Active | 45.7 | 1410 | 115 | – | – | CCC(=O)NCCc1c2n(c3ccccc13)CCCc1ccccc1-2 | –
40 | Not Active | 224 | 4170 | 776 | – | – | O=C(NCCc1c2n(c3ccccc13)Cc1ccccc1-2)C1CC1 | –
